For one series, the system named is Monkey. The series is described as follows: Iron clearing efficiency in monkey at 150 umol/kg. It counts as functional, Sapajus apella. Summed up: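 Cebus apella monkeys (3.5–4 kg) iron-overloaded with iv iron dextran (~500 mg Fe/kg), ≥60 d before use; single po 150 μmol/kg (monosodium salt or 40% Cremophor RH-40/water). Feces and urine collected every 24 h, 4 d before to 5 d after dosing; iron by flame AAS. ICE = 2-day post-drug output minus 4-day pre-drug mean, over theoretical (2:1 complex), percent; mean ± SEM.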

Series [1] concerns Rattus norvegicus. The series is described as follows: Drug level in Sprague-Dawley rat heart at 300 umol/kg, sc after 0.5 hrs. It is filed as ADME, organism-based. As to conditions: in vivo. In short, it runs like this: (§1)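 Heart drug level: male Sprague-Dawley rats (250–350 g), single sc injection of monosodium salt, 300 μmol/kg; CO2 euthanasia at set times (n = 3 per time point). Tissue homogenized in water 1:2 (w/v), proteins precipitated with 3 vol CH3OH at −20 °C 20 min, filtered; reversed-phase HPLC, UV 310 nm, calibration-curve quantitation; nmol/g wet weight, mean.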

A short description of series [2]: Partition coefficient, log P of the compound. As to conditions: octanol/water. It counts as physicochemical. In short, it runs like this: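 Shake-flask direct partition between octanol and TRIS buffer, pH 7.4; expressed as log of the fraction in the octanol layer (log P_app).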
For series [3], the system named is Rattus norvegicus. Nature of the series: Drug level in Sprague-Dawley rat kidney at 300 umol/kg, sc after 0.5 hrs. It counts as ADME, organism-based. The note with it: in vivo. In short, it runs like this: (§2)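 Kidney level after single sc 300 μmol/kg monosodium salt in male Sprague-Dawley rats (250–350 g), n = 3 per time point. Water homogenate (1:2 w/v), methanol protein precipitation, 0.2 μm filtration, RP amide C16 HPLC with UV at 310 nm; linear range 1–1000 μM; reported as nmol/g wet weight, mean.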

The subject of series [4] is Rattus norvegicus. Nature of the series: Toxicity in Sprague-Dawley rat at 384 umol/kg, po. It is filed as organism-based. As to conditions: in vivo. In short, it runs like this: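 Male Sprague-Dawley rats (250–300 g), fasted overnight, gavaged once daily at 384 μmol/kg/d for up to 10 d; fed ~3 h post-dose for 5 h, then fasted. Age-matched controls; monitored at least three times daily, moribund animals euthanized; survivors sacrificed one day after last dose for histopathology.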

Series [5] relates to Rattus norvegicus. The series is described as follows: Iron clearing efficiency in Sprague-Dawley rat at 300 umol/kg, po. It is filed as functional. In short, it runs like this:
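Bile-duct-cannulated, non-iron-overloaded male Sprague-Dawley rats (400–450 g) given single oral dose, 150 or 300 μmol/kg, as water solution, in 40% Cremophor RH-40/water, or monosodium salt. Bile every 3 h up to 48 h, urine every 24 h; iron by flame AAS. Efficiency = (treated minus control iron excretion)/theoretical output (2:1 complex), percent; mean ± SEM.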

Series [6] deals with Rattus norvegicus. Nature of the series: Drug level in Sprague-Dawley rat kidney at 300 umol/kg, sc after 1 hr. It is filed as ADME, organism-based. As to conditions: in vivo. In short, it runs like this:
as §2

A short description of series [7]: Drug level in Sprague-Dawley rat plasma at 300 umol/kg, sc after 2 hrs. It is filed as ADME, organism-based. In short, it runs like this: (§3)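 Plasma: male Sprague-Dawley rats (250–350 g) dosed sc once at 300 μmol/kg as monosodium salt; blood by cardiac puncture into sodium citrate, centrifuged; methanol deproteinization, filtered, HPLC-UV 310 nm, detection limit 0.5 μM; μM, mean of n = 3 per time point.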

The subject of series [8] is Rattus norvegicus. The series is described as follows: Drug level in Sprague-Dawley rat liver at 300 umol/kg, sc after 0.5 hrs. It counts as ADME, organism-based. The note with it: in vivo. Summed up:
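Liver sampled from male Sprague-Dawley rats (250–350 g) given one sc dose, 300 μmol/kg, as monosodium salt; n = 3 per time point. Homogenized in water, methanol-precipitated, filtered, analysed by HPLC-UV at 310 nm against calibration curves; nmol compound per g wet weight, mean; O-demethylated metabolite also measured.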

Series [9] in a line: (§4) Drug level in Sprague-Dawley rat plasma at 300 umol/kg, sc after 0.5 hrs. The note with it: Sprague-Dawley, plasma, 300 umol/kg. It is filed as ADME, organism-based. Summed up: as §3
For series [10], the system named is Rattus norvegicus. The series is described as follows: Drug level in Sprague-Dawley rat pancreas at 300 umol/kg, sc after 4 hrs. It counts as ADME, organism-based. The note with it: in vivo. In short, it runs like this:
(§5)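 Pancreas concentration: single sc 300 μmol/kg (monosodium salt) to male Sprague-Dawley rats (250–350 g), three rats per time point, CO2 euthanasia. Tissue homogenate in water (1:2 w/v), CH3OH protein precipitation, filtration, RP HPLC with 310 nm UV detection; nmol/g wet weight, mean.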

Series [11] has as its system Rattus norvegicus. Nature of the series: Drug level in Sprague-Dawley rat heart at 300 umol/kg, sc after 4 hrs. It is filed as ADME, organism-based. As to conditions: in vivo. In short, it runs like this: as §1
For series [12], the system named is Rattus norvegicus. Nature of the series: Drug level in Sprague-Dawley rat pancreas at 300 umol/kg, sc after 1 hr. It counts as ADME, organism-based. The note with it: in vivo. In short, it runs like this:
as §5

In series [13] the test system is Rattus norvegicus. The series is described as follows: Drug level in Sprague-Dawley rat heart at 300 umol/kg, sc after 8 hrs. It counts as ADME, organism-based. The note with it: in vivo. Summed up: as §1
Series [14] relates to Rattus norvegicus. The description is as §4. It is filed as ADME, organism-based. The note with it: in vivo, 0.5 h. In short, it runs like this:
as §3

As for `O=C(O)[C@H]1CSC(c2cc(O)ccc2O)=N1`, the figures for the Activity with Monkey and in the series on Rattus norvegicus [4] were 1.8% and “Non-toxic”, respectively. Further, the Drug uptake in the series with Rattus norvegicus [1] worked out at 42 nmol/g; with Rattus norvegicus [3] it was 629 nmol/g. The compound also returned a logP in series [2] of -1.52.

For the compound `COc1ccc(C2=N[C@@](C)(C(=O)O)CS2)c(O)c1`, the figures for the Activity in the series on Rattus norvegicus [5], in the series on Monkey and in the series with Rattus norvegicus [4] were 6.6%, 24.4% and “Toxic”, respectively. The compound further had a Drug uptake in the series with Rattus norvegicus [3] of 282 nmol/g.

With `C[C@]1(C(=O)O)CSC(c2ccc(O)cc2O)=N1` [DEFERITRIN], the figures for the Activity in the series on Rattus norvegicus [5], in the series with Monkey and in the series on Rattus norvegicus [4] were 1.1%, 16.8% and “Non-toxic”, respectively. Besides, the Drug uptake in the series with Rattus norvegicus [6] is 179 nmol/g; in the series with Rattus norvegicus [8] it was 124 nmol/g; in the series with Rattus norvegicus [3], 361 nmol/g. In addition, in [7], the concentration at 2 h was found to be 13 µM. The compound further showed a concentration at 0.5 h in series [9] of 92 µM.

Turning to `COc1ccc(C2=N[C@@H](C(=O)O)CS2)c(O)c1OC`, the Activity in the series with Rattus norvegicus [5] is given as 11.9%; in the series on Monkey it was 12.4%; in the series on Rattus norvegicus [4], “Non-toxic”. This compound gave a Drug uptake in the series on Rattus norvegicus [1] of 185 nmol/g. The compound further yielded a logP in series [2] of -1.28.

Consider `COc1ccc(O)c(C2=N[C@@H](C(=O)O)CS2)c1`, for which the Activity in the series with Rattus norvegicus [5] is recorded as 8.9%; with Monkey, 12%; in the series with Rattus norvegicus [4], “Non-toxic”. In addition, the Drug uptake in the series on Rattus norvegicus [10] is 45 nmol/g; in the series on Rattus norvegicus [11] it was 61 nmol/g; in the series on Rattus norvegicus [1], 380 nmol/g; with Rattus norvegicus [8] it was 564 nmol/g. The logP in series [2] is -0.81.

Take `COc1ccc(O)c(C2=N[C@@](C)(C(=O)O)CS2)c1`: the Activity in the series with Rattus norvegicus [5] was 6.3%; in the series with Monkey, 18.9%; with Rattus norvegicus [4], “Toxic”. In addition, the Drug uptake is recorded as 208 nmol/g in the series with Rattus norvegicus [1], 153 nmol/g in the series on Rattus norvegicus [12] and 382 nmol/g in the series with Rattus norvegicus [8]. Besides, the logP in [2] was -0.61. In addition, the concentration at 0.5 h in series [9] worked out at 803 µM.

Turning to `C[C@]1(C(=O)O)CSC(c2cc(O)ccc2O)=N1`, the Activity was 1% with Rattus norvegicus [5], 12.6% in the series on Monkey and “Non-toxic” in the series on Rattus norvegicus [4]. In addition, the logP in [2] is -1.14. In the series with Rattus norvegicus [3], this compound came in with a Drug uptake of 1216 nmol/g.

As to `COc1ccc(C2=N[C@@](C)(C(=O)O)CS2)c(O)c1OC`, the Activity in the series on Rattus norvegicus [5] is 16.6%; in the series on Rattus norvegicus [4], “Toxic”. The Drug uptake in the series with Rattus norvegicus [1] is 259 nmol/g; in the series with Rattus norvegicus [8], 924 nmol/g; in the series on Rattus norvegicus [13], 3 nmol/g; in the series on Rattus norvegicus [3], 1375 nmol/g. Besides, the logP in series [2] is -0.95. The compound also showed a Cp with Rattus norvegicus [14] of 907 µM.

Regarding `O=C(O)[C@H]1CSC(c2ccc(O)cc2O)=N1`, the Activity with Rattus norvegicus [5] was 2.9%; in the series on Monkey it was 4.2%; in the series with Rattus norvegicus [4] it was “Non-toxic”. Further, in [7], the concentration at 2 h came out at 5 µM. This compound also yielded a concentration at 0.5 h in series [9] of 209 µM. In the series on Rattus norvegicus [3], this compound had a Drug uptake of 667 nmol/g.

Take `COc1ccc(C2=N[C@@H](C(=O)O)CS2)c(O)c1`: the Activity is listed as 11.6% in the series with Rattus norvegicus [5], 16.2% in the series with Monkey and “Non-toxic” in the series with Rattus norvegicus [4].

The record behind these values is ChEMBL document CHEMBL1138882, “The design, synthesis, and evaluation of organ-specific iron chelators” (J Med Chem, 2006).
